Results reported in ChEMBL document CHEMBL1641411, “Synthesis and optimization of novel 4,4-disubstituted cyclohexylbenzamide derivatives as potent 11β-HSD1 inhibitors” (Bioorg Med Chem Lett, 2011).
The source made the active and inactive calls. No cut-off for these calls is given here.

Legend:
[1] = Metabolic stability in rat liver microsomes assessed as compound turnover at 30 mins; format: ADME, Microsome; details: read-out: Stability
In short: (§1)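 Compounds incubated with human or rat liver microsomes; percent turnover of parent measured at 30 min.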

[2] = Metabolic stability in human liver microsomes assessed as compound turnover at 30 mins; format: ADME, Microsome; details: read-out: Stability; in short: as §1
[3] = target: T1, Nuclear receptor subfamily 1 group I member 2 (Homo sapiens, UniProt O75469); experiment: Activation of PXR relative to control; set-up: concentration or dose not given beside the values
T1 sequence (O75469 whole entry): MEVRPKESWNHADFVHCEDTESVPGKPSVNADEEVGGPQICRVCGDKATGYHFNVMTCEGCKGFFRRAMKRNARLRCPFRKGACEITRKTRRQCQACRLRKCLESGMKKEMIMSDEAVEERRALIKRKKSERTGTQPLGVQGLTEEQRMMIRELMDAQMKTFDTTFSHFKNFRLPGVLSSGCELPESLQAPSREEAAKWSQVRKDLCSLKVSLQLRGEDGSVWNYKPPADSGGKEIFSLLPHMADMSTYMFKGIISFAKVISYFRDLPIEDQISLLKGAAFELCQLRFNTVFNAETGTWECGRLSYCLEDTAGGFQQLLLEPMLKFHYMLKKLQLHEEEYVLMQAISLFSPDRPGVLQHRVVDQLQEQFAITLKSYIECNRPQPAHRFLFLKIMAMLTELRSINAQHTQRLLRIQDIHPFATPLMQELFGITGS
In short: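 PXR activation measured with compound at 2 µM, expressed as % of control.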

Cynomolgus monkey = details: Macaca fascicularis; 4 to 100 mg/kg
[4] = Inhibition of cynomolgus monkey 11beta-HSD1 assessed as inhibition of conversion of [3H]cortisone to [3H]cortisol by scintillation proximity assay; set-up: species or system Macaca fascicularis
[5] = Plasma concentration in cynomolgus monkey at 20 mg/kg, po after 2 hrs by LC/MS/MS analysis; format: ADME, organism-based, Macaca fascicularis; set-up: dose 20 mg/kg, route oral
In short: (§2)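 Monkeys given oral doses of 4, 20 or 100 mg/kg in 1% methylcellulose/1% Tween 80 in sterile water, 5–6 animals per group. Plasma collected 2 h after dosing for drug concentration.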

[6] = Plasma concentration in cynomolgus monkey at 4 mg/kg, po after 2 hrs by LC/MS/MS analysis; format: ADME, organism-based, Macaca fascicularis; set-up: dose 4 mg/kg, route oral; in short: as §2
[7] = Bioavailability in cynomolgus monkey; format: ADME, organism-based, Macaca fascicularis; details: in vivo
[8] = Plasma concentration in cynomolgus monkey at 100 mg/kg, po after 2 hrs by LC/MS/MS analysis; format: ADME, organism-based, Macaca fascicularis; set-up: dose 100 mg/kg, route oral; in short: as §2
[9] = Clearance in cynomolgus monkey; format: ADME, organism-based, Macaca fascicularis; details: in vivo
Rattus norvegicus [10] = experiment: Ex vivo inhibition of 11beta-HSD1 in Sprague-Dawley rat assessed as inhibition of conversion of [3H]cortisone to [3H]cortisol at 100 mg/kg, po; format: functional
In short: (§3)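 Sprague–Dawley rats dosed orally at 4, 20 or 100 mg/kg; killed 2 h post-dose. Epididymal fat isolated and incubated in media containing [3H]-cortisone; rat 11β-HSD1 activity read as [3H]-cortisol formed. Reported as % inhibition over vehicle-dosed animals.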

[11] = Oral bioavailability in rat at 2 mg/kg; format: ADME, organism-based; details: in vivo
In short: (§4)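 Rat PK: single iv dose of 0.5 mg/kg, with a separate oral dose of 2.0 mg/kg. Clearance, Vdss and half-life come from the iv arm. Oral AUC and %F come from the po arm.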

[12] = Clearance in rat at 0.5 mg/kg, iv and 2 mg/kg, po; format: ADME, organism-based; details: in vivo; in short: as §4
[13] = Volume of distribution at steady state in rat at 0.5 mg/kg, iv and 2 mg/kg, po; format: ADME, organism-based; details: in vivo, read-out: Vdss; in short: as §4
[14] = AUC in rat at 2 mg/kg, po; format: ADME, organism-based; set-up: dose 2 mg/kg, route oral; details: plasma; in short: as §4
Rattus norvegicus [15] = experiment: Ex vivo inhibition of 11beta-HSD1 in Sprague-Dawley rat assessed as inhibition of conversion of [3H]cortisone to [3H]cortisol at 4 mg/kg, po; format: functional; in short: as §3
[16] = Half life in rat at 0.5 mg/kg, iv; format: ADME, organism-based; set-up: dose 0.5 mg/kg, route intravenous; details: in vivo; in short: as §4
Rattus norvegicus [17] = experiment: Ex vivo inhibition of 11beta-HSD1 in Sprague-Dawley rat assessed as inhibition of conversion of [3H]cortisone to [3H]cortisol at 20 mg/kg, po; format: functional; in short: as §3
[18] = target: 11-beta-hydroxysteroid dehydrogenase 1 (Rattus norvegicus, UniProt P16232); experiment: Inhibition of rat 11beta-HSD1 assessed as inhibition of conversion of [3H]cortisone to [3H]cortisol by scintillation proximity assay
11-beta-hydroxysteroid dehydrogenase 1, sequence (P16232 whole entry): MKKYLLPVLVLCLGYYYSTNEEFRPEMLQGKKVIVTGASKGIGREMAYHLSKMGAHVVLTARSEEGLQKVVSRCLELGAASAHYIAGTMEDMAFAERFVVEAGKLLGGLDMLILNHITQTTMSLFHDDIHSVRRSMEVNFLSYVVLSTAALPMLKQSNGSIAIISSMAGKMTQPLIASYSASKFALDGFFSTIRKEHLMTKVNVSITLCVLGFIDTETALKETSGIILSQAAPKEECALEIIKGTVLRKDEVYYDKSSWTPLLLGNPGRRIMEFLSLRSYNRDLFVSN

| Structure (SMILES) | metabolised at 0.5 h [1] [%] | metabolised at 0.5 h [2] [%] | Activity [3] [%] | further results |
| --- | --- | --- | --- | --- |
| C[C@](O)(c1ccc(C(=O)N(C2CC2)[C@H]2CC[C@](CC#N)(c3ccccc3)CC2)cc1)C(F)(F)F | 17 | 19 | 9 | – |
| C[C@](O)(c1ccc(C(=O)N(C2CC2)[C@H]2CC[C@](CCC#N)(c3ccccc3)CC2)cc1)C(F)(F)F | 51 | 10 | – | – |
| C[C@](O)(c1ccc(C(=O)N(C2CC2)[C@H]2CC[C@](CC(N)=O)(c3ccccc3)CC2)cc1)C(F)(F)F | < 10 | < 10 | < 5 | – |
| C[C@](O)(c1ccc(C(=O)N(C2CC2)[C@H]2CC[C@](COC(N)=O)(c3ccc(F)cn3)CC2)cc1)C(F)(F)F | < 10 | < 10 | – | – |
| C[C@](O)(c1ccc(C(=O)N(C2CC2)[C@H]2CC[C@](COC(N)=O)(c3ccc(F)cc3)CC2)cc1)C(F)(F)F | < 10 | < 10 | – | – |
| C[C@](O)(c1ccc(C(=O)N(C2CC2)[C@H]2CC[C@](CNS(C)(=O)=O)(c3ccccc3)CC2)cc1)C(F)(F)F | 21 | < 10 | < 5 | – |
| C[C@](O)(c1ccc(C(=O)N(C2CC2)[C@H]2CC[C@](CCC(N)=O)(c3ccccc3)CC2)cc1)C(F)(F)F | < 10 | < 10 | < 5 | inhibition (Cynomolgus monkey): Active; IC50 [4]: 22 nM; concentration at 2 h [5]: 2000 ng/mL; concentration at 2 h [6]: 151 ng/mL; bioavailability [7]: 81%; concentration at 2 h [8]: 1710 ng/mL; clearance [9]: 1 mL/min/kg |
| C[C@](O)(c1ccc(C(=O)N(C2CC2)[C@H]2CC[C@](CCO)(c3ccccc3)CC2)cc1)C(F)(F)F | < 10 | < 10 | 6 | – |
| C[C@](O)(c1ccc(C(=O)N(C2CC2)[C@H]2CC[C@](COC(N)=O)(c3ccccc3F)CC2)cc1)C(F)(F)F | < 10 | < 10 | – | inhibition in vivo at 100 mg/kg (Rattus norvegicus [10]): 70%; bioavailability [11]: 48%; clearance [12]: 2.5 mL/min/kg; Vd [13]: 1.28 L/kg; AUC [14]: 6790 ng·h/mL; inhibition in vivo at 4 mg/kg (Rattus norvegicus [15]): 27%; half-life [16]: 5.2 h; inhibition in vivo at 20 mg/kg (Rattus norvegicus [17]): 43%; IC50 [18]: 144 nM |
| CC(=O)NC[C@]1(c2ccccc2)CC[C@H](N(C(=O)c2ccc([C@](C)(O)C(F)(F)F)cc2)C2CC2)CC1 | < 10 | < 10 | < 5 | – |
| C[C@](O)(c1ccc(C(=O)N(C2CC2)[C@H]2CC[C@](COC(N)=O)(c3ccccc3)CC2)cc1)C(F)(F)F | < 10 | < 10 | < 5 | inhibition in vivo at 100 mg/kg (Rattus norvegicus [10]): 71%; bioavailability [11]: 20%; clearance [12]: 2.67 mL/min/kg; Vd [13]: 1 L/kg; AUC [14]: 2770 ng·h/mL; inhibition in vivo at 4 mg/kg (Rattus norvegicus [15]): 23%; half-life [16]: 3.9 h; inhibition in vivo at 20 mg/kg (Rattus norvegicus [17]): 43%; IC50 [18]: 86 nM |
| C[C@](O)(c1ccc(C(=O)N(C2CC2)[C@H]2CC[C@](CCC(N)=O)(c3ccccc3F)CC2)cc1)C(F)(F)F | < 10 | < 10 | – | – |
| C[C@](O)(c1ccc(C(=O)N(C2CC2)[C@H]2CC[C@](CCC(N)=O)(c3ccc(F)cc3)CC2)cc1)C(F)(F)F | < 10 | < 10 | – | – |
| C[C@](O)(c1ccc(C(=O)N(C2CC2)[C@H]2CC[C@](COC(N)=O)(c3ccccn3)CC2)cc1)C(F)(F)F | < 10 | < 10 | – | inhibition in vivo at 100 mg/kg (Rattus norvegicus [10]): 72%; bioavailability [11]: 64%; clearance [12]: 3.5 mL/min/kg; Vd [13]: 1.24 L/kg; AUC [14]: 6180 ng·h/mL; inhibition in vivo at 4 mg/kg (Rattus norvegicus [15]): 14%; half-life [16]: 4.2 h; inhibition in vivo at 20 mg/kg (Rattus norvegicus [17]): 44%; IC50 [18]: 220 nM |
| C[C@](O)(c1ccc(C(=O)N(C2CC2)[C@H]2CC[C@](CO)(c3ccccc3)CC2)cc1)C(F)(F)F | 32 | 10 | < 5 | – |
| C[C@](O)(c1ccc(C(=O)N(C2CC2)[C@H]2CC[C@](COC(N)=O)(c3cscn3)CC2)cc1)C(F)(F)F | < 10 | < 10 | – | inhibition in vivo at 100 mg/kg (Rattus norvegicus [10]): 75%; bioavailability [11]: 25%; clearance [12]: 13.7 mL/min/kg; Vd [13]: 3.7 L/kg; AUC [14]: 618 ng·h/mL; inhibition in vivo at 4 mg/kg (Rattus norvegicus [15]): 6%; half-life [16]: 4.5 h; inhibition in vivo at 20 mg/kg (Rattus norvegicus [17]): 38%; IC50 [18]: 30 nM |
| C[C@](O)(c1ccc(C(=O)N(C2CC2)[C@H]2CC[C@](CCC(N)=O)(c3ccccn3)CC2)cc1)C(F)(F)F | < 10 | < 10 | – | – |
| C[C@](O)(c1ccc(C(=O)N(C2CC2)[C@H]2CC[C@](O)(C3CC3)CC2)cc1)C(F)(F)F | < 10 | < 10 | < 5 | – |
